Results published in ChEMBL document CHEMBL4513216, “Probing the Open Global Health Chemical Diversity Library for Multistage-Active Starting Points for Next-Generation Antimalarials” (ACS Infect Dis, 2020).

Experiment: Toxicity liver stage against HepG2, at 10uM
Assay type: cell-based
Parameters: test concentration 10 uM, cell line HepG2-A16-CD81EGFP
Conditions: human, HepG2-A16-CD81EGFP cells; read-out: INHIBITION
Outline: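 Uninfected HepG2-A16-CD81EGFP cells, 3 × 10^3 per well, 1536-well, plated on prespotted compound at 10 μM final, parasite-free screening media added to match infected plates; puromycin 10 μM positive, DMSO 0.5% negative; run in parallel with 48 h PbLuc assay at 37 °C, 5% CO2; viability by CellTiter-Glo luminescence, normalized to controls.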

Row | Compound | cytotoxicity at 10 µM
1 | Cc1cccc(NC(=O)CNC(=O)Cn2ncc(Cl)c(Cl)c2=O)c1C | 12.7%
2 | CCCNC(=O)CNC(=O)CCc1ccccc1Br | 12.3%
3 | Cc1n[nH]c2nc(-c3cc(Br)ccc3O)cc(C(=O)O)c12 | 0.0962%
4 | Cc1c(C2SCC(=O)Nc3c2c(O)nn3C2CCCC2)cnn1C (stereo not drawn) | 1.58%
5 | O=C(Cn1ccc2c(Cl)cccc21)Nc1nc[nH]n1 | -1.88%
6 | COCC(=O)N1CCc2[nH]c(=O)ccc2C1 | 4.11%
7 | CC(C)Cn1c2c(ccc1=O)CC(N)CC2 (stereo not drawn) | 8.03%
8 | O=C(c1ccc(F)c(F)c1)N1C[C@H]2CNC[C@H]2C1 | 5.82%
9 | Cc1nc(N2CCOCC2)nc2c1CN(C(=O)C(C)C)CC2 | 0.552%
10 | CN(C)CCN1CCOCC2(CCCN(C(=O)c3cccc(O)c3)C2)C1 (stereo not drawn) | 11.7%
11 | c1ccc(CO[C@H]2CO[C@@]3(CCCN(Cc4ccncc4)C3)C2)nc1 | 1.44%
12 | Cn1cc(C[C@H]2[C@H](O)CCN2C(=O)C2CCOCC2)cn1 | 13%
13 | Cc1n[nH]c2c1C(c1ccc(O)c(Cl)c1)SCC(=O)N2 (stereo not drawn) | 10.4%
14 | CN(C(=O)Cn1nc(-c2cccs2)ccc1=O)C1CCS(=O)(=O)C1 (stereo not drawn) | 7.36%
15 | O=C(Cn1cc(I)cn1)Nc1cccnc1 | -2.59%
16 | CCN1CC2(CC1=O)CN(C(=O)c1ccco1)CCN(C(=O)N(C)C)C2 (stereo not drawn) | -8.37%
17 | CCN(Cc1nonc1C)C(=O)c1ccc(Br)o1 | 0.621%
18 | O=C(CCN1CCOCC1)NC(Cc1ccsc1)c1nccs1 (stereo not drawn) | 3.35%
19 | CNC(=O)CCc1cc(C)nc(C2CCN(C(=O)CN(C)C)CC2)c1 | -3.48%
20 | Cc1nc(NCCO)cc(C(C)Cn2nc(C)c(C)c2C)n1 (stereo not drawn) | 4.41%
21 | Cc1noc(C)c1-c1cccc(C2CCNCC2)n1 | 2.98%
22 | CC1CCC(NCCNC(=O)c2cccs2)CC1 (stereo not drawn) | -11.8%
23 | Cc1ccc(-c2nnc(SCC(=O)O)n2-c2ccccc2)cc1 | -4.9%

Row | Compound | cytotoxicity at 10 µM
24 | COc1cccc(CNC(=O)c2ccccc2-n2cc(CN)cn2)c1 | -21%
25 | O=C(c1cnco1)N1C[C@@H](O)[C@H](Oc2cccc(F)c2)C1 | -17.5%
26 | Cc1ncsc1C(=O)N1CCCC(c2cc(C(F)F)n3ncnc3n2)C1 (stereo not drawn) | 4.05%
27 | COc1ccccc1C1(CNC(=O)NCc2noc(C)n2)CC1 | -0.343%
28 | Cc1noc(CN2CCN(c3cncc(Cl)n3)CC2)n1 | 2.74%
29 | CC(C#N)CN(C)C(=O)CCNC(=O)OC(C)(C)C (stereo not drawn) | 4.94%
30 | CCC(NC(=O)Cn1ccc(=O)n(C)c1=O)c1ccc(OC)cc1 (stereo not drawn) | 2.19%
31 | O=C1CCN(C(=O)CCc2ccc(Cl)cc2Cl)CCN1 | 1.88%
32 | CC1CN(C(=O)c2sccc2Br)CCO1 (stereo not drawn) | 5.15%
33 | Cc1nc(Cn2cc(C#N)c(=O)c3ccccc32)no1 | 9.95%
34 | CC1CCN(C(=O)C2CCN(S(C)(=O)=O)CC2)c2ccccc21 (stereo not drawn) | -9.28%
35 | Cc1ccc(CN2CCOCC2)cc1NCc1ccsc1 | -8.84%
36 | COCCC(=O)N(CCC#N)c1ccc2c(c1)OCCO2 | -1.23%
37 | CCn1cnnc1CNC(=O)N(C)Cc1cccc(Cl)c1Cl | -16.2%
38 | Cc1cc(N2CCCC2)c(C#N)c(C)n1 | 10.4%
39 | Cc1cc(CNc2ccc(C(=O)N3CCc4ccccc43)cn2)on1 | -0.0529%
40 | Cc1ccc(C)c(S(=O)(=O)CCN2CCCC2Cn2cccn2)c1 (stereo not drawn) | -8.78%
41 | Cc1oc(-c2ccsc2)nc1CC(=O)NCCCS(C)(=O)=O | -11.2%
42 | Cc1nn(CC(=O)N2CCN(c3ncccn3)CC2)c(C)c1Cl | 0.215%
43 | O=C(Nc1cccn(CC(F)(F)F)c1=O)c1ccncc1F | 0.315%
44 | CC(C)OCCS(=O)(=O)N1CCCC1c1cccc(N(C)C)c1 (stereo not drawn) | -1.22%
45 | Cc1cnc(CNc2ccc(C(=O)NCc3ccco3)cc2C)o1 | -4.51%
46 | Cc1nccn1-c1ncccc1NC(=O)CCOCC(C)C | -2.59%

Row | Compound | cytotoxicity at 10 µM
47 | COCC1CCCN(C(=O)c2ccc(NC(=O)CC(C)C)c(C)c2)C1 (stereo not drawn) | -5.76%
48 | CC(C)C(O)CNC(=O)Nc1cnn(Cc2ccccc2)c1 (stereo not drawn) | 6.61%
49 | CCC(=O)NCc1cc(Br)ccc1OC(F)F | 17.2%
50 | Cc1cc(C(=O)NC2CCCN(c3ccccc3)C2=O)on1 (stereo not drawn) | 24.7%
51 | CCc1nc(NS(=O)(=O)c2ccc(C)cc2Cl)no1 | -1.51%
52 | O=C(NCc1ccoc1)Nc1ccc(CN2CCOC2=O)cc1 | 14.1%
53 | CC1(NC(=O)Cc2csc(C(C)(C)C)n2)CCS(=O)(=O)C1 (stereo not drawn) | -4.17%
54 | COc1cc(NC(=O)c2cc(C)sc2C)c(C(=O)N(C)C)cc1OC | -10.6%
55 | COCCN(C)C(=O)c1ccc(OC)cc1O | -3.19%
56 | CCCNC(=O)c1cc2c(s1)CCN2c1ncccn1 | -105%
57 | CNC(=O)[C@H]1C[C@@H]2CN(C(=O)c3ccc(C)nc3)C[C@@H]2N1C | -107%
58 | Cc1cnc(C)c(N2CCN(CC3CCCO3)CC2)n1 (stereo not drawn) | 5.82%
59 | CC1c2cccn2CCN1C(=O)CCCc1nc(-c2ccco2)no1 (stereo not drawn) | 7.16%
60 | CC(C)c1cc(CN(C)C(=O)CN2CCNC2=O)no1 | -6.1%
61 | CN1C(=O)CC(C(=O)O)C12CCN(Cc1cc(F)ccc1Cl)CC2 (stereo not drawn) | -0.309%
62 | CNS(=O)(=O)CCn1cc(-c2ccc(NC(C)=O)cc2)nn1 | -4.5%
63 | Cc1cccc(CN2CCC(Cc3ccccc3F)CC2)n1 | 1.88%
64 | CN(Cc1cnc2ccccc2c1)C(=O)C(c1ccccc1F)N(C)C (stereo not drawn) | -6.88%
65 | COc1ccc(C(=O)N2C[C@@H](C(=O)O)[C@H](c3ccccc3)C2)c(O)c1 | -2.14%
66 | CC(c1ccncn1)N(C)S(=O)(=O)NCc1ccccc1 (stereo not drawn) | -81.5%
67 | Cc1cccc(CNC(=O)NCC2CCN(Cc3ncc[nH]3)C2)c1 (stereo not drawn) | 1.86%
68 | NC(=O)c1cc2c(nc1N1C[C@H]3OC(=O)N(C4CCCC4)[C@H]3C1)CCC2 | 2.24%
69 | Cc1ccc2c(C)c(C(=O)NCCc3csc(N)n3)oc2c1 | -8.79%

Row | Compound | cytotoxicity at 10 µM
70 | Cc1cccnc1CN(C)C(C(=O)O)c1ccc(-n2cccn2)cc1 (stereo not drawn) | -4.86%
71 | CCC1(CO)CCCN(c2ncccc2C#N)C1 (stereo not drawn) | -9.06%
72 | Cc1cc(CN2CCC(CNC(=O)c3ccc(O)c(Cl)c3)C2)[nH]n1 (stereo not drawn) | 13.3%
73 | CCc1cc(NC2CCN(S(C)(=O)=O)CC2)n2nc(C)c(C)c2n1 | -12.2%
74 | CN(C)CCN(C)C(=O)c1cnc2c(c1)nc(-c1ccccc1Cl)n2C | 9.3%
75 | Cc1cc(=O)[nH]c(NCCNC(=O)C(c2ccc(F)cc2)N(C)C)n1 (stereo not drawn) | -29.5%
76 | CCCNCC1(O)CCCN(Cc2cccc(C)c2)C1=O (stereo not drawn) | -19.7%
77 | CCc1cnc(N)nc1NCCN1CCCCC1 | -17.8%
78 | CN(C)S(=O)(=O)N1CCN(c2ccnc(N3CCCC3)n2)CC1 | -13.3%
79 | Cn1cnc(S(=O)(=O)NCCCN2CCCC2=O)c1Cl | -12.1%
80 | CCOc1ccnc(N2CCN(C(=O)c3ccn(C)c(=O)c3)CC2)n1 | -14.8%
81 | CC(C)n1cc(CN2CCCN(C(=O)CC3CCCCC3)CC2)cn1 | -10.8%
82 | CCc1nnc(CN2CCCC(c3cc(C(N)=O)[nH]n3)C2)o1 (stereo not drawn) | -12.7%
83 | CCc1ocnc1C(=O)N1CCCC1c1noc(C)n1 (stereo not drawn) | -8.77%
84 | COc1ncccc1CNC(=O)c1c(C)oc(C)c1C | -14.5%
85 | C=C(C)CN1CCC(C(=O)c2cc(F)ccc2F)CC1 | -14.1%
86 | Cc1cc(C)c(CNC(=O)NCc2ccc(F)c(C)c2)c(=O)[nH]1 | -12.8%
87 | CCc1nc2n(n1)CC(NCC(=O)Nc1cc(C)nn1C)CC2 (stereo not drawn) | -10.7%
88 | Cc1nn(C)c(N2CCOCC2)c1CNC1COc2ccccc2C1 (stereo not drawn) | -17.9%
89 | Cc1nnc(CN2CCN(CC(O)c3ccccc3)CC2)o1 (stereo not drawn) | -18.9%
90 | Cc1nc(CN2CCOC(Cn3cccn3)C2)no1 (stereo not drawn) | -11.6%
91 | Cc1cccc2nc(CN3CCCC3Cn3cncn3)cn12 (stereo not drawn) | -6.97%
92 | Cc1noc(C)c1C(=O)NCc1ccc(N2CCOCC2)nc1 | -7.91%

Row | Compound | cytotoxicity at 10 µM
93 | COc1ccc(C(=O)N2CCCS2(=O)=O)cc1OC | -17.6%
94 | CSc1ccccc1C(=O)NCCCN1CCc2ccccc2C1 | -15.6%
95 | CCCN1CCC(CNC(=O)C2(c3cccc(C)c3)CC2)C1 (stereo not drawn) | -13.4%
96 | Cc1nccn1C1CCCN(C(=O)CCNc2ncccn2)C1 (stereo not drawn) | -13.7%
97 | COCc1nc(C(=O)N2CCCC2c2noc(C)n2)cs1 (stereo not drawn) | -12%
98 | COc1c(C2CCCN2CC(=O)Nc2cc(C)no2)c(C)nn1C (stereo not drawn) | -2.77%
99 | Cc1nnc2n1CCN(CCOc1ccccc1)C2 | 2.24%
100 | Cc1cnn(CC2CCCCN2C(=O)c2ccc3[nH]nnc3c2)c1 (stereo not drawn) | 4.19%
101 | Cc1nc(Nc2nccs2)cc(C2CCCN2)n1 (stereo not drawn) | 63%
102 | Fc1cnc(N2CCO[C@H]3[C@H](OCCN4CCCC4)CC[C@@H]32)nc1 | 1.33%
103 | c1nc(CCC2CCCN2)cc(N2CCCCCC2)n1 (stereo not drawn) | -20.6%
104 | CO[C@@H]1CC[C@H]2[C@H]1OCCN2CCOCc1ccccc1 | -114%
105 | O=C(N[C@@H]1CN(c2ncccn2)C[C@@H]2CCCO[C@@H]21)c1cccnc1 | 11.4%
106 | CN1CCN(C)C2(CCN(Cc3ccsc3)CC2)C1=O | 0.0221%
107 | Cc1ccc(CN2CCCC3(CCCC(=O)N3C)C2)s1 (stereo not drawn) | -110%
108 | O=C(O)[C@]12CCCN(C3CCOC3)C[C@H]1CN(c1nncs1)C2 (stereo partly drawn) | -106%
109 | CN(C)S(=O)(=O)N1CCO[C@H]2[C@H](Oc3cccnc3)CC[C@@H]21 | 4.64%
110 | O=C(NCc1cccnc1)N1CCc2ncnc(NC3CC3)c2CC1 | -107%
111 | O=C(Nc1cccnc1)[C@H]1C[C@H]2OCC[C@H]2N(Cc2ccc(F)cc2)C1 | 0.592%
112 | CC(C)CN1CCC2(C1)CN(c1ncccn1)C2 | 4.73%
113 | O=c1occ(CN2CCSCC2)c(O)c1CN1CCCC1 | -7.03%
